SMILES strings stand for the structures.

This note sets out measurements from ChEMBL document CHEMBL1122055, “DL-threo-beta-Fluoroaspartate and DL-threo-beta-fluoroasparagine: selective cytotoxic agents for mammalian cells in culture” (J Med Chem, 1982).

In experiment [1] the test system is H4. Nature of the experiment: Tested for its reversal effect on growth of H4 cells at 133+5 ug/mL concentrations of L-aspargine and DL-threo-beta-fluoroaspartate. It is filed as functional. A digest of the protocol: (§1)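 Rat hepatoma H4 cells seeded at 1.4×10^4 per 35-mm dish in MEM+. On day 4, fresh MEM+ was added, with treatments including L-aspartate or L-asparagine. Exposure 66 h, then total cell protein per dish measured by Lowry. Results expressed as % of untreated control protein, mean of duplicate dishes.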

Experiment [2] relates to H4. The experiment is described as follows: Tested for its reversal effect on growth of H4 cells at 330+5 ug/mL concentrations of L-aspargine and DL-threo-beta-fluoroaspartate. It is filed as functional. In short, it runs like this:
(§2)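 H4 hepatoma cells seeded at 8×10^3 per 35-mm dish in F 10+ medium. On day 4, the medium was renewed and treatments started, including L-aspartate or L-asparagine. Incubation 72 h, then Lowry total cell protein per dish. Results reported as % of untreated control, mean of duplicate dishes.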

The test system of experiment [3] is H4. Nature of the experiment: Tested for its reversal effect on growth of H4 cells at 133 + 50 ug/mL concentrations of L-aspargine and DL-threo-beta-fluoroaspartate. Format: functional. A digest of the protocol: as §1
The test system of experiment [4] is H4. Nature of the experiment: Tested for its reversal effect on growth of H4 cells at 330 + 40 ug/mL concentrations of L-aspargine and DL-threo-beta-fluoroaspartate. Format: functional. A digest of the protocol:
as §2

For experiment [5], the system named is 7800C1 cell line. Nature of the experiment: Tested for its cytotoxic effect on the growth of the cell strain 7800C1 (1 x 10e 4 (MEM)) at 50 ug/mL dose. It is filed as functional, Rattus norvegicus. In short, it runs like this:
(§3)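 Cells plated in 35-mm dishes at the stated density and medium (F 10+: Ham's F10 + 15% horse serum + 2.5% fetal calf serum; MEM+: Eagle's MEM + 5% horse + 5% fetal calf serum), grown 3 days. All strains then switched to F 10+ before treatment and incubated 4 days. Growth read as total cell protein per dish (Lowry, bovine albumin standard). Single determinations; experiment repeated twice.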

The test system of experiment [6] is 7800C1 cell line. The experiment is described as follows: Tested for its cytotoxic effect on the growth of the cell strain 7800C1 (1 x 10e 4 (MEM)) at 10 ug/mL dose. Format: functional, Rattus norvegicus. In short, it runs like this: as §3
Experiment [7] relates to GH4-C1. Nature of the experiment: Tested for its cytotoxic effect on the growth of the cell strain GH4C1 (8 x 10e 4 (F 10+)) at 10 ug/mL dose. Format: functional, Rattus norvegicus. In short, it runs like this:
as §3

In experiment [8] the test system is GH3. The experiment is described as follows: Tested for its cytotoxic effect on the growth of the cell strain GH3 (2 x 10e 4 (F 10+)) at 10 ug/mL dose. Format: functional, Rattus norvegicus. In short, it runs like this: as §3
Experiment [9] relates to GH4-C1. Nature of the experiment: Tested for its cytotoxic effect on the growth of the cell strain GH4C1 (8 x 10e 4 (F 10+)) at 50 ug/mL dose. It is filed as functional, Rattus norvegicus. A digest of the protocol:
as §3

For experiment [10], the system named is H4. The experiment is described as follows: Tested for its cytotoxic effect on the growth of the cell strain H4 (8 x 10e 3 (MEM)) at 10 ug/mL dose. Format: functional. A digest of the protocol: as §3
Experiment [11] relates to H4. The experiment is described as follows: Tested for its cytotoxic effect on the growth of the cell strain H4 (8 x 10e 3 (MEM)) at 50 ug/mL dose. Format: functional. A digest of the protocol: as §3
Experiment [12] relates to H4. The experiment is described as follows: Tested for its reversal effect on growth of H4 cells at 40 ug/mL concentrations of L-aspargine and DL-threo-beta-fluoroaspartate. Format: functional. In short, it runs like this: as §2
Experiment [13] concerns H4. Nature of the experiment: Tested for its reversal effect on growth of H4 cells at 50 ug/mL concentrations of L-aspargine and DL-threo-beta-fluoroaspartate. Format: functional. A digest of the protocol: as §1
Experiment [14] deals with MH1C1. Nature of the experiment: Tested for its cytotoxic effect on the growth of the cell strain MH1C1 (1 x 10e 4 (F 10+)) at 10 ug/mL dose. Format: functional. A digest of the protocol: as §3
For experiment [15], the system named is MH1C1. Nature of the experiment: Tested for its cytotoxic effect on the growth of the cell strain MH1C1 (1 x 10e 4 (F 10+)) at 50 ug/mL dose. Format: functional. In short, it runs like this: as §3
Experiment [16] has as its system R5. Nature of the experiment: Tested for its cytotoxic effect on the growth of the cell strain R5 (1 x 10e 3 (F 10+)) at 10 ug/mL dose. Format: functional. In short, it runs like this: as §3
Experiment [17] has as its system R5. The experiment is described as follows: Tested for its cytotoxic effect on the growth of the cell strain R5 (1 x 10e 3 (F 10+)) at 50 ug/mL dose. It is filed as functional. A digest of the protocol: as §3
The subject of experiment [18] is GH3. Nature of the experiment: Tested for its cytotoxic effect on the growth of the cell strain GH3 (2 x 10e 4 (F 10+)) at 50 ug/mL dose. It is filed as functional, Rattus norvegicus. A digest of the protocol:
as §3

As to `NC(C(=O)O)C(F)C(=O)O.N[C@@H](CC(=O)O)C(=O)O` (mixture of isomers), the “Cell protein in untreated control” value in experiment [1] came to 79%; in experiment [2], 78%.

`NC(=O)C(F)[C@H](N)C(=O)O.N[C@@H](CC(=O)O)C(=O)O` (mixture of isomers; form 1): the “Cell protein in untreated control” value in experiment [3] is 68%; in experiment [4] it was 93%.

For `NC(=O)C(F)[C@H](N)C(=O)O.NC(=O)C[C@H](N)C(=O)O` (mixture of isomers; form 2), the “Cell protein in untreated control” value came out at 19% in experiment [3] and 80% in experiment [4].

Turning to `NC(=O)C(F)C(N)C(=O)O` (racemic), the Cell protein in experiment [5] was 0 ug dish-1; in [6], 15 ug dish-1; in experiment [7], 35 ug dish-1; in experiment [8] it was 36 ug dish-1; in [9], 16 ug dish-1; in experiment [10], 0 ug dish-1. For the same compound, the Cell protein in experiment [11] came to 0 ug dish-1; in [14] it was 55 ug dish-1; in experiment [15], 31 ug dish-1; in [16], 85 ug dish-1; in [17] it was 27 ug dish-1; in [18] it was 14 ug dish-1. Moreover, the figures for the “Cell protein in untreated control” value in experiment [12] and in experiment [13] were 17% and 0%, respectively.
